Data: ChEMBL document CHEMBL1128721, “Identification, characterization and pharmacological profile of three metabolites of (R)-(+)-1,2,3,6-tetrahydro-4-phenyl-1-[(3-phenylcyclohexen-1-yl)methyl]pyridine (CI-1007), a dopamine autoreceptor agonist and potential antipsychotic agent” (J Med Chem, 1995)

What was measured:
Monkey = assay: Inhibition of conditioned avoidance in squirrel monkeys was determined after peroral administration of compound; type: functional; conditions: in Saimiri, po
Summary of the method: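 Squirrel monkeys dosed orally, conditioned avoidance monitored for 6 h. Inhibition taken as percent of control avoidance responding over the 4 h peak-effect period. ED50 with 95% confidence range from three doses, eight monkeys per dose.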

D(2) dopamine receptor [1] = target: T1, D(2) dopamine receptor (Homo sapiens, UniProt P14416); assay: Intrinsic activity relative to Quinpirole for human Dopamine receptor D2L was determined
Summary of the method: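 CHO-10001 cells transfected with human DA D2L receptor; activation read as stimulation of [3H]thymidine uptake (mitogenesis). Intrinsic activity = maximal response of compound relative to maximal response of full DA agonist quinpirole, ± SEM.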

Rattus norvegicus [2] = assay: Effect on […] in rats after intraperitoneal administration of compound (10 mg/kg) and GBL, was determined and expressed as percent reversal of the increase in DOPA; type: functional
Mus musculus = assay: Inhibition of locomotor activity in mice was determined after intraperitoneal administration of compound; type: functional; conditions: ip
Summary of the method: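 Mice dosed ip, then tested immediately for 1 h in darkened cylindrical photobeam chambers. Inhibition expressed relative to vehicle-treated mice. ED50 with 95% confidence range from three to six doses, 6–18 animals per dose.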

Rattus norvegicus [3] = assay: Effect on DOPA accumulation in rat striatum after intraperitoneal administration of compound (10 mg/kg) and GBL, was determined and expressed as percent reversal of the increase in DOPA; type: functional
Summary of the method: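 Male Long-Evans rats given compound 10 mg/kg ip 60 min before sacrifice. GBL 750 mg/kg ip (omitted in controls) and NSD 1015 100 mg/kg ip given 30 min before sacrifice. Striatal DOPA measured by HPLC with electrochemical detection. Result is percent reversal of the GBL-induced DOPA rise, ± SEM.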

D(2) dopamine receptor [4] = target: T1, D(2) dopamine receptor; assay: Binding affinity towards human Dopamine receptor D2L evaluated using [3H]N-0437
Summary of the method: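 CHO-K1 membranes expressing human D2L incubated in triplicate with 1 nM [3H]N-0437 in 25 mM Tris HCl pH 7.4 with 1 mM EDTA and 6 mM MgCl2, 25 °C for 60 min. Nonspecific binding set with 1 μM haloperidol. Filtration, scintillation counting. Ki by nonlinear regression from four to six concentrations, ± SEM.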

D(3) dopamine receptor = D(3) dopamine receptor (Homo sapiens, UniProt P35462); assay: Binding affinity towards human Dopamine receptor D3 evaluated using [3H]spiperone
D(4) dopamine receptor = target: T2, D(4) dopamine receptor (Homo sapiens, UniProt P21917); assay: Binding affinity towards human Dopamine receptor D4.2 evaluated using [3H]spiperone
T2 sequence (P21917 whole entry): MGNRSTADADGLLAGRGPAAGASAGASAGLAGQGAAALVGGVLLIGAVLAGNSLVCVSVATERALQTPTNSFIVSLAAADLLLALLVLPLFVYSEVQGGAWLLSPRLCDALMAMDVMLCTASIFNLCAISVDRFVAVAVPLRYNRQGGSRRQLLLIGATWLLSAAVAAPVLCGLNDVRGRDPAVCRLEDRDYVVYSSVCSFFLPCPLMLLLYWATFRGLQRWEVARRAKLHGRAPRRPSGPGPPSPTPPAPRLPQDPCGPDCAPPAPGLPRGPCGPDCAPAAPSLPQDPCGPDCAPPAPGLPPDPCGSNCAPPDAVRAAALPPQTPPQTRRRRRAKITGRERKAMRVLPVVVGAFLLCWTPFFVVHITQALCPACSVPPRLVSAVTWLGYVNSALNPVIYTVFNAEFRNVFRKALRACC
Summary of the method: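 CHO-K1 membranes bearing human D4.2 run in triplicate with 0.2 nM [3H]spiperone in Tris HCl pH 7.4 buffer with 1.5 mM CaCl2 and 5 mM KCl, 25 °C, 60 min. Specific binding is the fraction blocked by 1 μM haloperidol. Filtration, then scintillation counting. Ki ± SEM by nonlinear regression over four to six concentrations; IC50 given where inhibition at 10 μM is below 50%.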

D(2) dopamine receptor [5] = target: T1, D(2) dopamine receptor; assay: Binding affinity towards human Dopamine receptor D2L evaluated using [3H]spiperone
Summary of the method: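 Human D2L expressed in CHO-K1 membranes. Labelled with 0.6 nM [3H]spiperone in triplicate in Tris HCl pH 7.4 buffer with 1 mM EDTA and 6 mM MgCl2, 60 min at 25 °C. 1 μM haloperidol defines specific binding. Bound ligand filtered and counted. Ki ± SEM from four to six concentrations by nonlinear regression.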

Rattus norvegicus [6] = assay: Effect on DOPA accumulation in rat striatum after intraperitoneal administration of compound (3 mg/kg) and GBL, was determined and expressed as percent reversal of the increase in DOPA; type: functional

T1 sequence (P14416 whole entry): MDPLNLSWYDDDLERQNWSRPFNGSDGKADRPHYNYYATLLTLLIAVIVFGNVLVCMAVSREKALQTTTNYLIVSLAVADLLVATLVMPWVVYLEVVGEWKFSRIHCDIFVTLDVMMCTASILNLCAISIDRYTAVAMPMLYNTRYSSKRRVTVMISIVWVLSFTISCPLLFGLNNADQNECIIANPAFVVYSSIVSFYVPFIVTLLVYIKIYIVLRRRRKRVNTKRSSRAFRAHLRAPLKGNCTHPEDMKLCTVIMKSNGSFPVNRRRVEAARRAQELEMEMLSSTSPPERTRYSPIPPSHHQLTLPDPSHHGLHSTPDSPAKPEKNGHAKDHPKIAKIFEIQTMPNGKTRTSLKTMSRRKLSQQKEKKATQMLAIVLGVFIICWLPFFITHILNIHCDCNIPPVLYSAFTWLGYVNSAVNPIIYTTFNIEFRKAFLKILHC
D(3) dopamine receptor, sequence (P35462 whole entry): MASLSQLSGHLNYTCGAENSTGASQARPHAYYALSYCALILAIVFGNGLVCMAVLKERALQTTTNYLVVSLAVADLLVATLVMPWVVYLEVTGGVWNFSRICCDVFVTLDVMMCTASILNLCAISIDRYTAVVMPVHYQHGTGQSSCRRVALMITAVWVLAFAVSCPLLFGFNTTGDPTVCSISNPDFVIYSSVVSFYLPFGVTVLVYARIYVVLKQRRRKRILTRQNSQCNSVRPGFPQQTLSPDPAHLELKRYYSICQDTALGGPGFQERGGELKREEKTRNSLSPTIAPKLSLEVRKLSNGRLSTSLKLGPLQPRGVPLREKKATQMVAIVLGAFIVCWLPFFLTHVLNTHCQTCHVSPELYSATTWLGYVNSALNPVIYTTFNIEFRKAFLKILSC

Compound: C1=C(c2ccccc2)CCN(C[C@@H]2CCC=C(c3ccccc3)C2)C1 [CI-1007]
- ED50 (Monkey): 0.63 mg/kg
- Activity (D(2) dopamine receptor [1]): 0.66
- Activity (Rattus norvegicus [2]): -99
- ED50 (Mus musculus): 0.7 mg/kg
- Activity (Rattus norvegicus [3]): -66
- Ki (D(2) dopamine receptor [4]): 8.4 nM

Compound: Oc1ccc(C2=CCN(C[C@@H]3CCC=C(c4ccccc4)C3)CC2)cc1
- ED50 (Monkey): > 2.5 mg/kg
- Activity (D(2) dopamine receptor [1]): 0.37
- Activity (Rattus norvegicus [2]): 33
- Ki (D(3) dopamine receptor): 56.7 nM
- Ki (D(4) dopamine receptor): > 10000 nM
- ED50 (Mus musculus): > 30 mg/kg
- Ki (D(2) dopamine receptor [5]): 94 nM
- Activity (Rattus norvegicus [3]): 0
- Ki (D(2) dopamine receptor [4]): 5.7 nM

Compound: Oc1ccc(C2=CCC[C@@H](CN3CC=C(c4ccccc4)CC3)C2)cc1
- ED50 (Monkey): 1.34 mg/kg
- Activity (D(2) dopamine receptor [1]): 0.62
- Activity (Rattus norvegicus [6]): -44
- Activity (Rattus norvegicus [2]): -100
- Ki (D(3) dopamine receptor): 0.52 nM
- Ki (D(4) dopamine receptor): 61.4 nM
- ED50 (Mus musculus): 0.3 mg/kg
- Ki (D(2) dopamine receptor [5]): 3.5 nM
- Activity (Rattus norvegicus [3]): -27
- Ki (D(2) dopamine receptor [4]): 0.2 nM

Compound: Oc1ccc(C2=CCN(C[C@@H]3CCC=C(c4ccc(O)cc4)C3)CC2)cc1
- ED50 (Monkey): > 2.5 mg/kg
- Activity (D(2) dopamine receptor [1]): 0.29
- Activity (Rattus norvegicus [2]): -10
- Ki (D(3) dopamine receptor): 3.4 nM
- Ki (D(4) dopamine receptor): 68 nM
- ED50 (Mus musculus): 6.1 mg/kg
- Ki (D(2) dopamine receptor [5]): 10.3 nM
- Activity (Rattus norvegicus [3]): -8
- Ki (D(2) dopamine receptor [4]): 2.2 nM
